Assay: Metabolic stability in mouse liver microsomes assessed as parent compound remaining; also: time not given here
Format: ADME, Microsome
How it was run: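 Test compound at 0.5 μM initial concentration incubated with human, mouse or rat liver microsomes (protein 1 mg/mL). Metabolic stability reported as percent of parent compound remaining after incubation.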

Stabilty: 92%
Structure (SMILES): CC(C)(O)C(=O)N[C@@H]1CC[C@@]2(S(=O)(=O)c3ccc(F)cc3)c3ccc(C(F)(C(F)(F)F)C(F)(F)F)cc3CC[C@@H]12
